This is an account of results in ChEMBL document CHEMBL1133137, “Synthesis and biological effects of a new series of 2-amino-3-benzoylthiophenes as allosteric enhancers of A1-adenosine receptor” (Bioorg Med Chem Lett, 2000).

What all share (type): functional, cell-based
Experiment [1] concerns the target T1, Adenosine receptor A1 (Homo sapiens) (UniProt P30542).
T1 sequence (whole entry): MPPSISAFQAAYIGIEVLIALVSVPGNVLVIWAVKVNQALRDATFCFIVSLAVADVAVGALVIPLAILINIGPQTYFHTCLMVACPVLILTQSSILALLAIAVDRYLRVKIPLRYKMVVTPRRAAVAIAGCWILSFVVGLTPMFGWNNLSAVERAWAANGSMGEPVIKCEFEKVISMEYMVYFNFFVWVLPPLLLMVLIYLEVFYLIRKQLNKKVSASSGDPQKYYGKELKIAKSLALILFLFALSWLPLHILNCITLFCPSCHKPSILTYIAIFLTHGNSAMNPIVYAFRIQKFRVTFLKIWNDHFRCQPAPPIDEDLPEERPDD
Description: The compound was tested for its percentage of response to 10 uM of PD-81723 on CHO cells expressing the cloned human A1-adenosine receptor at 0.1; change of less than 5% of allosteric enhancement. Put shortly:
(§1)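 CHO cells stably expressing recombinant human A1 receptors (~8000 fmol/mg protein), thawed from low-passage frozen stocks, grown to confluence over 48–72 h in Ham's F-12 with 10% FBS and G-418. Test compound incubated 6 min at 36 °C with 0.05–0.1 nM CPA. Reaction stopped with HCl (final 50 mM). cAMP in acid extracts measured by radioimmunoassay. Reduction normalized to the response to 10 μM PD 81,723.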

For experiment [2], the target named is T1, Adenosine receptor A1 (Homo sapiens). Description: Percentage of response to 10 uM of PD-81723 on CHO cells expressing the cloned human A1-adenosine receptor at 1 uM; An increase of cAmp content of cells. Put shortly:
as §1

Experiment [3] shares this target. Description: Percentage of response to 10 uM of PD-81723 on CHO cells expressing the cloned human A1-adenosine receptor at 10 uM; An increase of cAmp content of cells. In short, it runs like this:
as §1

Experiment [4] has the same target. Description: The compound was tested for its percentage of response to 10 uM of PD-81723 on CHO cells expressing the cloned human A1-adenosine receptor at 0.1 uM concentration; change of less than 5% of allosteric enhancement. In short, it runs like this: as §1
The target is the same in experiment [5]. Description: The compound was tested for its percentage of response to 10 uM of PD-81723 on CHO cells expressing the cloned human A1-adenosine receptor at 1 uM concentration; change of less than 5% of allosteric enhancement. In short, it runs like this: as §1
Experiment [6] has the same target. Description: The compound was tested for its percentage of response to 10 uM of PD-81723 on CHO cells expressing the cloned human A1-adenosine receptor at 10 uM concentration; change of less than 5% of allosteric enhancement. In short, it runs like this:
as §1

For experiment [7] the target is unchanged. Nature of the experiment: The compound was tested for its percentage of response to 10 uM of PD-81723 on CHO cells expressing the cloned human A1-adenosine receptor at 0.1 uM concentration; change of less than 5% of allosteric enhancement. Put shortly:
as §1

The target is the same in experiment [8]. Description: Percentage of response to 10 uM of PD-81723 on CHO cells expressing the cloned human A1-adenosine receptor at 10 uM concentration. In short, it runs like this: as §1
The target is the same in experiment [9]. Description: Percent response to 10 uM PD-81723 on CHO cells expressing human A1-adenosine receptor at 0.1 uM; An increase of cAmp content of cells. Put shortly:
as §1

The target is the same in experiment [10]. Description: The compound was tested for its percentage of response to 10 uM of PD-81723 on CHO cells expressing the cloned human A1-adenosine receptor at 1 uM. Put shortly: as §1
Experiment [11] has the same target. Nature of the experiment: The compound was tested for its percentage of response to 10 uM of PD-81723 on CHO cells expressing the cloned human A1-adenosine receptor at 10 uM. In short, it runs like this: as §1

SMILES strings stand for the structures.

With `Nc1sc2c(c1C(=O)c1ccc(Cl)cc1)CCN(C(=O)OCc1ccccc1)C2`, the figures for the Response in experiment [1], in [2] and in experiment [3] were below 5%, “Increased cAMP” and “Increased cAMP”, respectively.
Consider `Nc1sc2c(c1C(=O)c1ccc(Br)cc1)CCNC2`, for which the Response in experiment [4], in [5] and in experiment [6] was below 5% in each case.
For the molecule `Cc1sc(N)c(C(=O)c2ccccc2)c1C`, the values for the Response in [7], in experiment [2] and in [8] were below 5%, “Increased cAMP” and 19%, respectively.
`Nc1sc2c(c1C(=O)c1ccc(Cl)cc1)CCN(CCc1ccc([N+](=O)[O-])cc1)C2`: the Response entry in experiment [9] is “Increased cAMP”; in [10], 13%; in experiment [2], “Increased cAMP”; in experiment [11] it was 31%; in experiment [3], “Increased cAMP”.
